From ChEMBL document CHEMBL1157470, “Hydrolytic reactivity trends among potential prodrugs of the O2-glycosylated diazeniumdiolate family. Targeting nitric oxide to macrophages for antileishmanial activity” (J Med Chem, 2008)

What was measured:
[1] = Chemical stability assessed as half life of hydrolysis in 0.10 M phosphate buffer at pH 7.4; assay type: physicochemical
How it was run: (§1)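 Hydrolysis at 37 °C in 1.0 M NaOH, 0.1 M phosphate pH 7.4, or 0.05 M citrate pH 3.8–4.6, followed as first-order loss of the diazeniumdiolate UV absorbance at λmax. k from the ln(At − Ainf) versus time slope; Ainf was extrapolated when the reaction was incomplete. NaOH runs were followed in a thermostated diode-array cell.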

[2] = Chemical stability assessed as half life of hydrolysis in 0.05 M citrate buffer at pH 4.0; assay type: physicochemical
How it was run: (§2)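 Half-lives at 37 °C across buffers from pH 4.0 to 14 (1.0, 0.10 and 0.0125 M NaOH; 0.05 M glycine/NaOH pH 10.0; 0.10 M phosphate pH 8.1 and 7.4; 0.05 M citrate pH 4.0). UV decay of the diazeniumdiolate chromophore at λmax. First-order k from the slope of ln(At − Ainf) versus time.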

[3] = Chemical stability assessed as half life of hydrolysis in 1.0 M sodium hydroxide buffer at pH 14.0; assay type: physicochemical; how it was run: as §2
[4] = Chemical stability assessed as half life of hydrolysis in 0.10 M phosphate buffer at pH 8.1; assay type: physicochemical; how it was run: as §2
[5] = Chemical stability assessed as half life of hydrolysis in 0.5 M glycine/sodium hydroxide buffer at pH 10.0; assay type: physicochemical; conditions: in the assay text read “0.05 M glycine” for “0.5 M glycine”; how it was run: as §2
[6] = Chemical stability assessed as half life of hydrolysis in 0.10 M sodium hydroxide buffer at pH 13.0; assay type: physicochemical; how it was run: as §2
[7] = Chemical stability assessed as half life of hydrolysis in 0.0125 M sodium hydroxide buffer at pH 12.1; assay type: physicochemical; how it was run: as §2
[8] = Stability assessed as nitric oxide release in presence of human placenta N-acetyl-glucosaminidase measured per mole of glycoside in 0.1 M phosphate buffer at pH 7.4 at 0.10 mM […]; assay type: ADME; conditions: pH 7.4, 100 µM
How it was run: (§3)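 37 °C in 0.1 M phosphate pH 7.4 with 0.05 mM DTPA. Jack bean N-acetylglucosaminidase at 0.11 units/mL or human placenta enzyme at 0.044 units/mL; substrate 0.10 or 0.16 mM initial. NO measured by chemiluminescence until evolution stopped, with the curve integrated per mole glycoside. Nitrite in the remaining solution measured by Griess. Enzyme activity verified with PNP-NAG.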

[9] = Stability assessed as nitrite release in presence of human placenta N-acetyl-glucosaminidase measured per mole of glycoside in 0.1 M phosphate buffer at pH 7.4 at 0.10 mM by Griess reagent assay; assay type: ADME; conditions: pH 7.4, 100 µM; how it was run: as §3
[10] = Stability assessed as nitrite release in presence of Jack bean N-acetyl-glucosaminidase measured per mole of glycoside in 0.1 M phosphate buffer at pH 7.4 at 0.10 mM by Griess reagent assay; assay type: ADME; conditions: pH 7.4, 100 µM; how it was run: as §3
[11] = Chemical stability assessed as half life of hydrolysis in at pH 14; assay type: physicochemical; conditions: 1.0 M NaOH; how it was run: as §1
[12] = Stability in iNOS deficient mouse macrophage assessed as increase in nitric oxide accumulation at 0.25 mM after 24 hrs; assay type: ADME, cell-based; conditions: 250 µM
How it was run: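 Glycoside (0.25 mM initial) incubated 24 h at 37 °C in PBS, in RPMI with 2.5% fetal calf serum, or in that medium while culturing iNOS-deficient mouse peritoneal macrophages. Nitrite in supernatant measured by Griess. Triplicates, mean; one of two experiments.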

[13] = Chemical stability assessed as half life of hydrolysis in 0.1 M phosphate buffer at pH 7.4; assay type: physicochemical; how it was run: as §1
[14] = Chemical stability assessed as half life of hydrolysis in 0.05 M citrate buffer at pH 4.6; assay type: physicochemical; how it was run: as §1
[15] = Stability assessed as nitric oxide release in presence of Jack bean N-acetyl-glucosaminidase measured per mole of glycoside in 0.1 M phosphate buffer at pH 7.4 at 0.10 mM […]; assay type: ADME; conditions: pH 7.4, 100 µM; how it was run: as §3
[16] = Chemical stability assessed as half life of hydrolysis in 0.05 M citrate buffer at pH 3.8; assay type: physicochemical; how it was run: as §1
[17] = Stability assessed as nitric oxide release in presence of human placenta N-acetyl-glucosaminidase measured per mole of glycoside in 0.1 M phosphate buffer at pH 7.4 at 0.16 mM […]; assay type: ADME; conditions: pH 7.4, 160 µM; how it was run: as §3
[18] = Stability assessed as nitrite release in presence of human placenta N-acetyl-glucosaminidase measured per mole of glycoside in 0.1 M phosphate buffer at pH 7.4 at 0.16 mM by Griess reagent assay; assay type: ADME; conditions: pH 7.4, 160 µM; how it was run: as §3
[19] = Stability assessed as nitric oxide release in presence of Jack bean N-acetyl-glucosaminidase measured per mole of glycoside in 0.1 M phosphate buffer at pH 7.4 at 0.16 mM […]; assay type: ADME; conditions: pH 7.4, 160 µM; how it was run: as §3
[20] = Stability in iNOS-deficient mouse peritoneal macrophages in RPMI medium assessed as increase in nitric oxide release at 0.25 mM after 24 hrs; conditions: 250 µM
[21] = Stability assessed as nitrite release in presence of Jack bean N-acetyl-glucosaminidase measured per mole of glycoside in 0.1 M phosphate buffer at pH 7.4 at 0.16 mM by Griess reagent assay; assay type: ADME; conditions: pH 7.4, 160 µM; how it was run: as §3

CCN(CC)/[N+]([O-])=N\OC1CCCCO1 (configuration not stated)
t1/2 [1]: 3.1 min | t1/2 [2]: 3.2 min | t1/2 [3]: 2.5 min | t1/2 [4]: 3.5 min | t1/2 [5]: 2.9 min | t1/2 [6]: 2.7 min | t1/2 [7]: 3.5 min

CCN(CC)/[N+]([O-])=N/O[C@@H]1O[C@H](CO)[C@@H](O)[C@H](O)[C@H]1NC(C)=O
Activity [8]: 1.73 mol/mol | Activity [9]: 0.24 mol/mol | Activity [10]: 0.05 mol/mol | t1/2 [11]: 0.85 h | Activity [12]: 2 | t1/2 [13]: 12 h | t1/2 [14]: 17 h | Activity [15]: 1.26 mol/mol

CCN(CC)/[N+]([O-])=N/O[C@H]1C[C@@H](O)[C@H](O)[C@@H](CO)O1
t1/2 [16]: 28.8 h | t1/2 [11]: 0.383 h | t1/2 [13]: 12 h

CCN(CC)/[N+]([O-])=N/O[C@@H]1O[C@H](CO)[C@@H](O)[C@H](O)[C@H]1O
t1/2 [11]: 0.035 h | t1/2 [14]: > 240 h

CCN(CC)/[N+]([O-])=N/O[C@H]1O[C@H](CO)[C@@H](O)[C@H](O)[C@@H]1O
t1/2 [11]: 4.97 h | t1/2 [13]: > 240 h

CCN(CC)/[N+]([O-])=N/O[C@@H]1O[C@@H](C)[C@@H](O)[C@@H](O)[C@@H]1O
t1/2 [11]: 0.067 h | t1/2 [13]: > 240 h | t1/2 [14]: > 240 h

CC(=O)N[C@H]1[C@H](O/N=[N+](\[O-])N2CCCC2)O[C@H](CO)[C@@H](O)[C@@H]1O
Activity [17]: 1.69 mol/mol | Activity [18]: 0.36 mol/mol | Activity [19]: 1.72 mol/mol | Activity [20]: 4 | t1/2 [13]: > 240 h | t1/2 [14]: > 240 h | Activity [21]: 0.12 mol/mol
